# Experimental data pooled from the literature.
# Protocols differ between the studies behind these lines.
# Target: Protein kinase C eta type (PRKCH, Homo sapiens, UniProt P24723)
Compound,observed,mode,technique,concentration,endpoint,result
COc1cc(Nc2ncc(F)c(Nc3ccc4c(n3)NC(=O)C(C)(C)O4)n2)cc(OC)c1OC,binding,,,10 µM,inhibition,0%
COc1ncccc1-c1cnn2ccc(N3CCN(C(=O)OC(C)C)CC3)nc12,binding,,competition with immobilised ligand,1 µM,remaining binding,49%
Cn1cc(-c2cc(F)cc(N3CCn4c(cc5c4CCCC5)C3=O)c2CO)cc(Nc2ccc(N3CCN(C4COC4)CC3)cn2)c1=O,enzyme activity,inhibitor,,0.1 µM,inhibition,4%
Cc1nn(C)cc1-c1nc2c(N3CCN(Cc4ccc(Cl)cc4)CC3)c(Cl)cnc2[nH]1,binding,,competition with immobilised ligand,1 µM,remaining binding,100%
N#CC1(c2ccccn2)CCN(Cc2cc(C(=O)O)c(=O)n3ccccc23)CC1,cell-free assay,,competition with immobilised ligand,1 µM,remaining binding,100%
Cn1cc(-c2cccc(N3CCc4c(sc5c4CC(C)(C)C5)C3=O)c2CO)cc(Nc2ccncn2)c1=O,enzyme activity,inhibitor,,1 µM,inhibition,20%
Cn1cncc1[C@](O)(COc1ccc(C#N)cc1-c1ccc(OC(F)(F)F)cc1)c1ccc(C#N)cc1,cell-free assay,,competition with immobilised ligand,1 µM,remaining binding,94%
Nc1ncc(-c2nc(N3CCOCC3)nc(N3CCOCC3)n2)c(C(F)F)n1,cell-free assay,,competition with immobilised ligand,10 µM,remaining binding,91%
